Assay outcomes from PubChem.
Sampled rows, rich in hits. Any-hit rate of the full collection: about 4.4%.
EBI2 antag = EBI2 (human) antagonism. P32249. EBI2 beta-arrestin recruitment, luminescence, 7a,25-OHC stimulated. inhibition, % at 5 µM. hit rate 0.81% among 360,000. AID 651636; in the data active = inhibition above about 38%;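 also: enzyme fragment complementation signal reports receptor beta-arrestin coupling in cells; 0% = agonist plus DMSO wells and 100% = wells without agonist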
SENP1 FRET inh = SENP1 (human) catalytic domain inhibition | Q9P0U3 | recombinant SENP1 catalytic domain, CyPet-SUMO1-YPet FRET cleavage | inhibition, % at 10 µM | hit rate 0.21% among 360,000;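 active = inhibition at least 30% at 10 µM, raw YFP signal under a set limit, fluorescence ratio 0.5 to 1.5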;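 also: 0% = enzyme with DMSO and 100% = no enzyme wells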
Target sequence (Q9P0U3 419-644 limits assumed): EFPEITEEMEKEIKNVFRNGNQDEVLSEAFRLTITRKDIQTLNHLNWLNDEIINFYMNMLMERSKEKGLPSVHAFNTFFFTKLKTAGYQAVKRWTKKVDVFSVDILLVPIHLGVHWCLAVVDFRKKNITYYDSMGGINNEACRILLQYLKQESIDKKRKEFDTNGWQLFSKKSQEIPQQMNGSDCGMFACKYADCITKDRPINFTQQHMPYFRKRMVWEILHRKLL
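system = hSENP1 catalytic domain, recombinant | reagent = SFCypet-SUMO1-SFYpet substrate at 25 nM | doses = one dose per compound, 10 µM, 0.5% DMSO | incubation = enzyme reaction for 50 min at room temperature, dark | measured by = FRET, CFP and YFP emission | controls = no-enzyme low, enzyme-DMSO high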
MPTP inh = blocks calcium-induced mitochondrial swelling. isolated mouse mitochondria, Ca2+ swelling absorbance, 30 min. hit rate 1.4% among 360,000. inhibition, % at 10 µM;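 active = inhibition of 50% or more, scaled per plate between neutral and stimulator controls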;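 also: 0% = DMSO wells given calcium and 100% = 1 mM EGTA wells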
NR3A LBD binder = modulates the human NR3A ligand-binding domain. NR3A LBD differential scanning fluorimetry, Tm shift; 0% = protein alone, 100% = glycine-bound protein. Tm shift relative to glycine control, % at 25 µM. hit rate 2.5% among 340,000;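 active = melting temperature shift of at least 10% of the positive control shift, at one fixed dose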
* marks the source's active call; other numbers are inactive results; · = no result shown.

SMILES | EBI2 antag | SENP1 FRET inh | MPTP inh | NR3A LBD binder
CCOc1ccc2nc(NS(=O)(=O)c3ccc4c(c3)n(C)c(=O)n4C)sc2c1 | -14 | 2 | 9 | 29*
CCCCn1c(N)c(N(CCOC)C(=O)CSCc2cccc(C)c2)c(=O)[nH]c1=O | -6 | -5 | 0 | 0
COc1ccc(C(=O)OCc2ccccc2F)cc1S(=O)(=O)N1CCCC1 | 0 | 2 | 1 | 3
Cc1ccccc1-n1c(=S)[nH]c2nc3c(cc2c1=O)CCCC3 | -5 | 1 | -4 | 1
Cc1nnsc1NC(=O)OCc1ccc(Cl)cc1Cl | -1 | 2 | 8 | -2
O=C(O)c1ccccc1C1=Nc2ccc(O)cc2Oc2cc(O)ccc21 | -1 | 59* | 0 | 2
Cc1ccc(S(=O)(=O)N2CCCCC2)cc1NC(=O)COC(=O)c1ccc(O)cc1 | -1 | 1 | 0 | -4
O=C1N=c2ccccc2=C1c1sc(NS(=O)(=O)Cc2ccccc2)nc1O | 9 | -6 | 7 | -4
CCC/C(=N\NC(=O)CNC(=O)/C=C/c1ccco1)c1ccccc1 | -13 | 1 | -4 | 10*
CC(=O)Nc1ccc(NC(=O)CCc2c(C)noc2C)cc1 | 1 | -1 | -2 | 6
CC(=O)N1CCN(Cc2nc(-c3cccc(Cl)c3)no2)CC1 | -3 | -2 | -2 | 0
CN(N=O)c1ccc(CC2CCc3ccccc32)cc1 (stereo unspecified) | 7 | 0 | 2 | 15*
C=CCSc1nc2ccccc2n1C(=O)/C=C/c1cc(OC)c(OC)c(OC)c1 | 56* | 1 | -1 | 5
NNC(=S)Nc1ccc(S(=O)(=O)N2CCOCC2)cc1 | 39 | 0 | 0 | 0
CCOc1ccccc1NC(=O)COC(=O)/C=C/c1cccs1 | 0 | 5 | -1 | -1
CN(C)c1ccc(NC(=O)/C=C/c2c(Cl)cccc2Cl)cc1 | 19 | 4 | 23 | -6
CCc1[nH]nc(C(=O)N2CCCC(C(=O)c3cccc(C(F)(F)F)c3)C2)c1C (stereo unspecified) | 6 | -1 | 5 | 1
O=C(N/N=C/c1cc(Cl)cc(Cl)c1O)c1ccncc1 | 68* | -38 | 7 | -3
CCOC(=O)c1ccc(N2C(=O)c3n[nH]c(C)c3C2c2cccnc2)cc1 (stereo unspecified) | 2 | -1 | -1 | -2
COc1ccc(CC(=O)NNC2=Nc3cccc4cccc2c34)cc1OC | -5 | -144 | 5 | -3
O=C(c1ccc(Cl)cc1)N1CCN(c2cccc3[nH]ccc23)CC1 | 1 | -1 | 1 | 15*
N#Cc1ccc(OCC(=O)NC2CCCCCC2)cc1 | -3 | 0 | 0 | 0
Cc1ccc(SC[C@H](Cc2ccccc2)N2CCN(CCc3ccccc3)CCC2=O)cc1 | 14 | -3 | 0 | 19*
COC(=O)c1ccccc1NC(=S)NC(NC(=O)COc1ccccc1)C(Cl)(Cl)Cl (stereo unspecified) | -8 | 0 | 23 | 6
CCc1ccc(CNC(=O)c2ccc(OC)c(OC3CCN(C(C)C)CC3)c2)nc1 | 2 | -4 | 1 | 13*
SMILES | EBI2 antag | SENP1 FRET inh | MPTP inh | NR3A LBD binder
O=C(N/N=C/c1cc([N+](=O)[O-])ccc1O)C1CCCCC1 | 76* | 1 | 21 | -10
O=C(NC(=S)Nc1nc(-c2ccccc2)cs1)c1cccs1 | 11 | 3 | 2 | 28*
COc1ccccc1-c1oc2ccccc2c1-c1ccc2cc[nH]c2c1 | 10 | -1 | 2 | 21*
CNC(=S)Nc1cc(C(F)(F)F)ccc1Cl | -7 | 2 | 0 | 8
Cc1ccc(NC(=O)c2cccc(Oc3ccc([N+](=O)[O-])cc3)c2)c(C(=O)O)c1 | 0 | 2 | 6 | 3
Cc1ccsc1C(=O)N/N=C/c1ccc2c(c1)OCO2 | 16 | 1 | 0 | 4
CC(=O)c1nn(-c2ccc(C(F)(F)F)cc2)c(=O)[nH]c1=O | 0 | 4 | 0 | 3
COC(=O)c1sccc1-c1ccc(C(=O)Nc2cccc(Cl)c2)o1 | 13 | -1 | 32 | 24*
COC(=O)[C@H](CC(C)C)NC(=O)/C=C/[C@H]1O[C@@H](n2cc(C)c(=O)[nH]c2=O)C[C@@H]1O | -7 | 0 | -1 | ·
O=C(NCC1CCCO1)C1CCN(C(=O)c2ccc(Br)cc2)CC1 (stereo unspecified) | 5 | 1 | 0 | 14*
O=C(/C=C/c1ccccc1)c1ccc(NC2=NCCCS2)cc1 | 2 | 0 | 4 | -2
C=CCN1C(=O)C(C)(C)N(C(=O)c2cccc([N+](=O)[O-])c2)c2ccccc21 | 14 | 4 | 0 | -2
Cc1cccc(NC(=O)c2sc3nc(C)nc(N4CCOCC4)c3c2C)c1 | 21 | 3 | 1 | ·
CCn1c(-c2ccc(F)cc2)n[nH]c1=S | -4 | 2 | 1 | 1
CC1CCc2c(sc(NC(=O)COC(=O)c3ccc(NC(=O)CC#N)cc3)c2C#N)C1 (stereo unspecified) | 9 | -24 | 0 | 26*
O=C(Nc1cccc(O)c1)c1ccc(Br)cc1 | 8 | 1 | -2 | 5
COc1ccccc1NC(=O)Nc1ccc(NC(=O)c2ccccc2O)cc1 | -1 | 2 | 0 | 32*
CC1C(=O)N(Cc2cn(Cc3ccco3)nn2)CCS(=O)(=O)N1Cc1ccc(-c2ccc(F)cc2Cl)cc1 (stereo unspecified) | 8 | -6 | -1 | ·
